From PMC3907283 (Nature, 2013) come the findings set out here.

Data set [1] has as its system Swi6. Nature of the data set: SV AUC weighted average sedimentation coefficient. It is filed as binding, S. pombe. The following applies: [Swi6^WT] = 20μM.
Data set [2] deals with H3K9me3 tail peptide. The experiment in a line: H3 tail peptide binding. The conditions noted are these: Supplementary Fig. 5. Put shortly:
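Intrinsic Trp fluorescence (W104 in aromatic cage): 200nM Swi6 in 20mM HEPES pH 7.5, 150mM KCl, 1 mM DTT, titrated with H3 peptide (residues 1–18), K9 trimethylated or unmethylated. 10min at 30°C, excitation 295 nm, emission read at 330 nm. Kd from 1:1 binding fit, averaged over three independent data sets.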

The target in data set [3] is Swi6 (Schizosaccharomyces pombe, UniProt P40381, C121S/C124S/C310S). The experiment in a line: Swi6 self-association by sedimentation equilibrium/velocity AUC. In kind it is binding, S. pombe. The conditions noted are these: all three native cysteines mutated to serines; Supplementary Fig. 5.
In data set [4] the target is T1, Swi6 (Schizosaccharomyces pombe, UniProt P40381).
T1 sequence (P40381 1-328): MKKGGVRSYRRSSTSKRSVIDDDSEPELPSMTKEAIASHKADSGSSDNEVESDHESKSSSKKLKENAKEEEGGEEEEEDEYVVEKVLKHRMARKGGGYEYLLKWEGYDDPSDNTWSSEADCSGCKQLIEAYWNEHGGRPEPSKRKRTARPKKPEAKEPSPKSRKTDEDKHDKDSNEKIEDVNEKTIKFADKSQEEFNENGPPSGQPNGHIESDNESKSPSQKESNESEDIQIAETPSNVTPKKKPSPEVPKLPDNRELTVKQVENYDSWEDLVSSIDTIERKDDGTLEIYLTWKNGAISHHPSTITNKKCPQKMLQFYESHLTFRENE
Described as above. In kind it is binding, S. pombe. The following applies: AUC.

The next data set relates to H3K9me3 nucleosomes. Nature of the data set: Nucleosome binding by fluorescence anisotropy/polarization. Set-up: species or system Xenopus laevis. In a few lines: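 Core nucleosomes assembled from recombinant Xenopus histones on 147 bp 601 DNA, one end 6-carboxyfluorescein-labelled; H3K9me3 mimicked by methyl-lysine analog (H3KC9me3). 5-10 nM nucleosomes titrated with Swi6 in 20mM HEPES pH 7.5, 150mM KCl, 1 mM DTT, 0.01% NP40; 30 min at 24°C; FP at λex 480/λem 530nm. Fit to a two-step model giving Kd1 (Swi6–nucleosome) and Kd2 (scaffolded Swi6–Swi6); n ≥ 3, s.e.m.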

Data set [5] has as its system Swi6. The experiment in a line: Swi6 self-association by sedimentation equilibrium/velocity AUC. In kind it is binding, S. pombe. The conditions noted are these: AUC, Supplementary Fig. 6.
In data set [6] the test system is ura4+ reporter gene inserted at the pericentromeric imr region. Nature of the data set: ura4+ reporter silencing assay. The following applies: 5-FOA medium, 30°C, 2-3 days; Fig. 4d. It is filed as cell-based, S. pombe. In a few lines:
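Strains grown overnight to saturation, adjusted to OD600 of 1 for the most concentrated spot, then 5-fold serial dilutions plated on non-selective YS and on 5-FOA (2 grams/liter) media.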

Data set [7] has as its target H3K9me3 tail peptide (UniProt P68431). Nature of the data set: other fluorescence titration + fluorescence polarisation.
Data set [8] concerns Swi6. The experiment in a line: Swi6 protein levels in vivo. It is filed as cell-based, S. pombe. The conditions noted are these: silencing strains; Supplementary Fig. 9. Put shortly: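 Detection with rabbit polyclonal antibodies raised against recombinant Swi6.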
Data set [9] concerns the molecule itself. Nature of the data set: AUC.
Data set [10] concerns the molecule itself. Nature of the data set: AUC. The source holds these as a separate data set.

Positions count from the first letter of the chain named. Bounds are passed on as bounds.

One may read the Kd as the free concentration of one partner at which half of the binding sites on the other are occupied at equilibrium, for simple one-to-one binding. Low readings indicate tighter binding, high ones weaker binding.

Swi6 (Schizosaccharomyces pombe, UniProt P40381, C121S/C124S/C310S), sequence (P40381 whole entry C121S/C124S/C310S): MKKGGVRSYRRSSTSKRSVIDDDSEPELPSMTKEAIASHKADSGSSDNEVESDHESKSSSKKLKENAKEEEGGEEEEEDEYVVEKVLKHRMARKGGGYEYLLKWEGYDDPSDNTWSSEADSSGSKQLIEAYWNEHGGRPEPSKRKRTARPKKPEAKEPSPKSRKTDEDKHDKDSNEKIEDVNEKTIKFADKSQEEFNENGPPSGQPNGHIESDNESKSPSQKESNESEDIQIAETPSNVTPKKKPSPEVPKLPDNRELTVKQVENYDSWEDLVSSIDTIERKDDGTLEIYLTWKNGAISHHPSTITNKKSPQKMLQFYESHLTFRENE

On to “Swi6^WT: major S. pombe HP1 protein, Swi6, wild type”, for which the “sedimentation coefficient, tetramer (S4)” value in the data set on Swi6 [1] is reported as ~ 5.2 S. For the same molecule, the “effect of mutating native cysteines on H3 peptide binding” value with H3K9me3 tail peptide [2] is “destabilized oligomerization, H3 peptide binding”. For the same molecule, the “effect of mutating native cysteines on oligomerization” value with Swi6 [3] is recorded as “destabilized oligomerization”. In the data set with Swi6 [4] (SE and SV global analysis, 8°C, RB: 20mM HEPES pH 7.5, 150mM KCl, 1 mM DTT), the “1/Kobsiso, isodesmic self-association of Swi6 dimers (chain elongation)” value was about 70 µM. Further, in the data set with Swi6 [4] (saturating methylated H3 tail peptide, Supplementary Fig. 4), the “Swi6 dimerization with saturating methylated H3 tail peptide” value was “weakened”. For the same molecule, the “effect of mutating native cysteines on nucleosome binding” value in the data set with H3K9me3 nucleosomes (Supplementary Fig. 5) was “destabilized oligomerization, H3 peptide binding, and nucleosome binding”.
Consider “Swi6-CFP: Swi6 with the CFP tag moved to the C-terminus”, for which the “sedimentation coefficient compared to CFP-Swi6 (in words)” value in the data set on Swi6 [5] is “lower sedimentation coefficient”.

B1: Swi6^LoopX (natural protein)
chain: T1 sequence (P40381 1-328) with R93A, K94A
B1: the “silencing of ura4+ reporter” value in [6] was “defects in silencing that are comparable to the swi6+ deletion strain”. Further, the fold stronger binding than Swi6^WT with H3K9me3 tail peptide [7] came to 6 fold. The Swi6 protein levels entry with Swi6 [8] is recorded as “not due to reductions in protein levels”. The “discrimination for the methyl mark in nucleosome binding” value in the data set on H3K9me3 nucleosomes (fluorescence anisotropy, Fig. 4a and Supplementary Fig. 8) is “discrimination for the methyl mark was maintained”.

B2: Swi6^WT (natural protein, S. pombe, UniProt P40381 1-328, looked up)
chain: T1 sequence (P40381 1-328)
On to B2, for which the Kd in the data set “AUC [9]” was under 1 nM.

B3: CFP-Swi6 (natural protein, S. pombe, UniProt P40381 1-328, looked up)
chain: T1 sequence (P40381 1-328)
As to B3, the “fold weaker dimer than Swi6^WT” value in “AUC [10]” is about 10 fold.
